Experimental findings from ChEMBL document CHEMBL3739414, “Synthesis and biological evaluation of methylated scutellarein analogs based on metabolic mechanism of scutellarin in vivo” (Eur J Med Chem, 2015) are described below.

Molecules are shown by their SMILES. pIC50: −log10 of the molar value. Converted amounts (≈) assume the structure as drawn.

Series [1] relates to Plasma. Briefly: Antithrombotic activity in New Zealand white rabbit platelet-poor plasma assessed as increase of thrombin time at 100 uM after 3 mins (reference value: 20.25 +/- 1.02 seconds). Format: functional, Oryctolagus cuniculus. The essentials: (§1)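 Citrated blood (3.8% citrate, 1:9) spun 3000 rpm for 10 min to give platelet-poor plasma. Compounds dissolved in 80% ethanol at 100 μM. Kit assays run on a coagulometer at 37 °C with 3 min incubations. TT: plasma, then thrombin plus sample. PT: plasma, then thromboplastin plus sample. APTT: sample, plasma and activator. FIB: plasma, FIB reagent and sample. Mean ± S.D., n = 4.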

For series [2], the system named is Plasma. The series can be described thus: Antithrombotic activity in New Zealand white rabbit platelet-poor plasma assessed as increase of prothrombin time at 100 uM after 3 mins (reference value: 4.99 +/- 0.18 seconds). In kind it is functional, Oryctolagus cuniculus. The essentials:
as §1

Series [3] has as its system Plasma. Briefly: Antithrombotic activity in New Zealand white rabbit platelet-poor plasma assessed as increase of activated partial thromboplastin time at 100 uM after 3 mins (reference value: 30.58 +/- 1.55 seconds). Format: functional, Oryctolagus cuniculus. The essentials: as §1
Series [4] can be described thus: Antioxidant activity assessed as DPPH radical scavenging activity after 30 mins. Format: physicochemical. In a few lines: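 Sample in DMSO at 5–500 μM mixed 1:1 with 0.2 mM DPPH in ethanol; DMSO control. Reaction 30 min at 25 °C, absorbance at 517 nm. Scavenging % = [1 − (A1 − A2)/A0] × 100, with a no-DPPH sample blank. IC50 = concentration giving 50% loss of DPPH radical.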
A general note: Loss of DPPH colour is used to gauge radical scavenging.

Series [5] can be described thus: Antioxidant activity in rat PC12 cells assessed as inhibition of H2O2-induced cytotoxicity at 50 uM after 4 hrs by MTT assay. In kind it is functional. As to conditions: PC-12, 4 h. The essentials: (§2)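 PC12 cells seeded at 5×10^4 cells/ml and cultured 24 h at 37 °C, 5% CO2. The model group got 400 µM H2O2 for 1 h before drug at 25 or 50 µM; the control group got serum-free DMEM. Five wells per group. MTT 4 h at 37 °C, formazan dissolved in DMSO, absorbance read at 517 nm; inhibiting rate of H2O2 cytotoxicity calculated from absorbance.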

Series [6] can be described thus: Antioxidant activity in rat PC12 cells assessed as inhibition of H2O2-induced cytotoxicity at 25 uM after 4 hrs by MTT assay. Format: functional. As to conditions: PC-12, 4 h. The essentials: as §2
Series [7] can be described thus: Aqueous solubility of the compound in water after 1 hr by UV-vis spectrophotometer analysis. In kind it is physicochemical. The essentials:
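Standard curves from methanol solutions at 0.1–10 µg/ml, UV read at 334 nm. Compound (150 µg) dissolved in 10 ml water by ultrasound for 1 h at room temperature, left 30 min, centrifuged. Supernatant measured by UV scan and solubility read from the standard curve.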

Series [8] can be described thus: N-octanol/0.1 M HCl partition coefficient, log P of the compound after 5 hrs by spectrophotometric analysis. In kind it is physicochemical. In a few lines: (§3)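 Shake-flask method. Stock (10 µg/ml) diluted into buffer (0.1 mol/L HCl, 0.15 mol/L NaCl or 0.15 mol/L NaHCO3) and mixed with an equal volume of mutually saturated n-octanol, protected from light. Vortexed 3 min, then shaken 5 h at 25 °C. Both phases read at 334 nm; logP = log([C]octanol/[C]aqueous).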

Series [9] is described as follows: N-octanol/0.15 M NaCl partition coefficient, log P of the compound after 5 hrs by spectrophotometric analysis. In kind it is physicochemical. The essentials:
as §3

Series [10] is described as follows: N-octanol/0.15 M NaHCO3 partition coefficient, log P of the compound after 5 hrs by spectrophotometric analysis. Format: physicochemical. In a few lines: as §3
The test system of series [11] is Plasma. Briefly: Antithrombotic activity in New Zealand white rabbit platelet-poor plasma assessed as reduction of fibrinogen at 100 uM after 3 mins (reference value: 7.02+/- 0.16 g/L).

`COc1c(O)cc2oc(-c3ccc(O)cc3)cc(=O)c2c1O` [HISPIDULIN]: the TT in series [1] is listed as 25.96 s. In addition, in series [2], the PT came out at 6.25 s. In addition, in [3], the APTT turned out to be 33.1 s. Moreover, the pIC50 in [4] is 4.63. Moreover, in series [5], the inhibition at 50 µM worked out at 88%. For the same compound, in series [6], the inhibition at 25 µM is 62.4%. In addition, the solubility at 1 h in series [7] was determined as 4.27 µg/mL (≈ 14.2 µM). Besides, the figures for the logP at 5 h in [8], in series [9] and in series [10] were 1.77, 1.68 and 1.02, respectively. Besides, the Activity in [11] turned out to be 5.38 g/L.
In the case of `COc1ccc(-c2cc(=O)c3c(O)c(OC)c(O)cc3o2)cc1` [PECTOLINARIGENIN], in series [1], the TT was 27.45 s. The PT in series [2] was found to be 6.53 s. Also, in series [3], the APTT was 30.48 s. For the same compound, in [4], the pIC50 was 3.77. In series [5], the inhibition at 50 µM was determined as 68.1%. For the same compound, the inhibition at 25 µM in [6] was 44.2%. In addition, the concentration in solution in [7] (solubility at 1 h) came to 1.36 µg/mL (≈ 4.33 µM). Moreover, the values for the logP at 5 h in [8], in [9] and in [10] were 2.14, 2.09 and 1.86, respectively. Besides, the Activity in series [11] stood at 5.92 g/L.
Turning to `O=c1cc(-c2ccc(O)cc2)oc2cc(O)c(O)c(O)c12` [SCUTELLAREIN], the TT in [1] is 24.4 s. The PT in series [2] amounted to 5.93 s. The APTT in [3] is on record as 36.65 s. Also, the pIC50 in [4] was 4.65. In series [5], the inhibition at 50 µM turned out to be 91.2%. The inhibition at 25 µM in series [6] came out at 64.6%. For the same compound, the logP at 5 h was found to be 0.892 in [8], 0.772 in [9] and 0.48 in series [10]. Also, the Activity in [11] came to 6.84 g/L.
`COc1ccc(-c2cc(=O)c3c(O)c(O)c(O)cc3o2)cc1`: the TT in series [1] is listed as 24.98 s. Further, the PT in series [2] was 6.4 s. Moreover, in [3], the APTT came out at 31.53 s. Also, in [4], the pIC50 was 4.60. In addition, the inhibition at 50 µM in [5] was 89.4%. Moreover, the inhibition at 25 µM in [6] is 63.3%. This compound also gave a solubility at 1 h in series [7] of 6.31 µg/mL (≈ 21 µM). In addition, the logP at 5 h amounted to 1.65 in series [8], 1.41 in series [9] and 0.785 in [10]. In addition, the Activity in series [11] turned out to be 5.67 g/L.
For `COc1cc2oc(-c3ccc(O)cc3)cc(=O)c2c(O)c1O`, the TT in series [1] stood at 25.48 s. The PT in series [2] is 6.55 s. In addition, the APTT in series [3] was 34.49 s. For the same compound, the negative logarithm of the IC50 (pIC50) in [4] was 4.52. The inhibition at 50 µM in series [5] is 82.3%. In series [6], the inhibition at 25 µM worked out at 56.2%. For the same compound, the concentration in solution in series [7] (solubility at 1 h) came to 4.56 µg/mL (≈ 15.2 µM). The logP at 5 h in series [8] is 1.59; in [9], 1.54; in [10] it was 1.03. Also, in [11], the Activity stood at 5.74 g/L.
`O=C(O)[C@H]1O[C@@H](Oc2cc3oc(-c4ccc(O)cc4)cc(=O)c3c(O)c2O)[C@H](O)[C@@H](O)[C@@H]1O` [SCUTELLARIN]: the TT in series [1] was 23.08 s. Also, in series [2], the PT is 6.28 s. The APTT in series [3] worked out at 34.18 s. For the same compound, in series [4], the pIC50 was 4.55. Also, the inhibition at 50 µM in series [5] amounted to 79.2%. Besides, the inhibition at 25 µM in [6] is 53.1%. The logP at 5 h in series [8] is 0.592; in series [9] it was 0.365; in series [10], -0.0513. The Activity in [11] is reported as 6.13 g/L.
`COc1c(O)c(O)cc2oc(-c3ccc(O)cc3)cc(=O)c12`: the TT in series [1] is on record as 22.6 s. The PT in [2] came out at 6.65 s. In addition, in series [3], the APTT is 30.53 s. The pIC50 in series [4] was 4.54. In addition, the inhibition at 50 µM in [5] stood at 81.4%. For the same compound, the inhibition at 25 µM in [6] was 54.4%. The concentration in solution in [7] (solubility at 1 h) was 5.72 µg/mL (≈ 19 µM). Moreover, the results for the logP at 5 h in [8], in series [9] and in series [10] were 1.55, 1.47 and 0.892, respectively. Further, in [11], the Activity was determined as 5.58 g/L.
Consider `COc1ccc(-c2cc(=O)c3c(O)c(O)c(OC)cc3o2)cc1` [LADANEIN], for which the TT in [1] was found to be 23.33 s. Further, the PT in series [2] came to 6.93 s. The APTT in [3] stood at 38.28 s. For the same compound, the pIC50 in [4] was 3.80. Further, the inhibition at 50 µM in series [5] came out at 74.3%. Besides, the inhibition at 25 µM in series [6] is 48.2%. In series [7], the solubility at 1 h turned out to be 3.2 µg/mL (≈ 10.2 µM). Besides, the log partition coefficient (logP) at 5 h worked out at 1.94 in series [8], 1.79 in series [9] and 1.4 in [10]. In addition, the Activity in [11] was found to be 5.94 g/L.
Consider `COc1ccc(-c2cc(=O)c3c(O)c(OC)c(OC)cc3o2)cc1` [SALVIGENIN], for which the TT in series [1] is 29.03 s. Also, the PT in series [2] is on record as 6.75 s. In addition, in series [3], the APTT turned out to be 36 s. Besides, the pIC50 in series [4] is 3.33. Further, the inhibition at 50 µM in series [5] worked out at 20.4%. Moreover, the inhibition at 25 µM in series [6] is 11.1%. In series [7], this compound registered a solubility at 1 h of 0.31 µg/mL (≈ 0.944 µM). Besides, the logP at 5 h came to 2.64 in series [8], 2.55 in [9] and 2.27 in series [10]. The Activity in series [11] is given as 5.96 g/L.
Take `COc1cc2oc(-c3ccc(O)cc3)cc(=O)c2c(O)c1OC` [CIRSIMARITIN]: the TT in series [1] stood at 25.1 s. The PT in [2] is given as 6.95 s. For the same compound, in series [3], the APTT is on record as 39.42 s. For the same compound, the pIC50 in series [4] is 3.72. Further, in [5], the inhibition at 50 µM came to 76.1%. Further, in series [6], the inhibition at 25 µM was determined as 52.2%. Besides, the solubility at 1 h in series [7] stood at 1.53 µg/mL (≈ 4.87 µM). Besides, the logP at 5 h in series [8] worked out at 2.19; in series [9], 2.14; in series [10] it was 1.81. Further, the Activity in series [11] is 5.65 g/L.

As usually defined, the pIC50 is −log10 of the IC50, conventionally taken in molar units. A word on the inhibition: it is the share of the control response that was lost under treatment. Broadly, the solubility is the concentration that dissolves in the medium under given conditions. A lower solubility goes with a poorly soluble substance. The term logP denotes a log measure of how a compound divides between an organic and an aqueous phase. A low value points to lower lipophilicity.
